This note sets out measurements from ChEMBL document CHEMBL3351675, “Novel benzenesulfonylureas containing thiophenylpyrazoline moiety as potential antidiabetic and anticancer agents” (Bioorg Med Chem Lett, 2014).

The source made the active and inactive calls. The calls are words filed in the database; no cut-off is given here.

For series [1], the system named is Rattus norvegicus. The series is described as follows: Antidiabetic activity in overnight fasted Wistar rat assessed as reduction in plasma glucose level at 30 mg/kg, po by oral glucose tolerance test. The format is functional, organism-based. Set-up: dose 30 mg/kg. Summed up: (§1)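 Normal Wistar rats were given a glucose load by the oral glucose tolerance method, and plasma glucose rise was followed after oral test dosing. Glibenclamide was the reference drug. Data are mean ± SEM of six observations versus control, analysed by one-way ANOVA with Dunnett test (p < 0.05, p < 0.01).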

In series [2] the test system is Rattus norvegicus. In words: Effect on body weight in Wistar rat model of streptozotocin-induced diabetes at 30 mg/kg, po measured over 15 days. On the set-up: dose 30 mg/kg, route oral. The format is ADME, organism-based. To be noted: in vivo, 360 h.
Series [3] deals with Peroxisome proliferator-activated receptor gamma (Mus musculus) (UniProt P37238). The series is described as follows: Transactivation of PPARgamma (mouse) expressed in 3T3-L1 cells incubated for 24 hrs by luciferase reporter gene assay relative to rosiglitazone. Background: A reporter such as luciferase makes a cellular process visible.
The test system of series [4] is Rattus norvegicus. The series is described as follows: Antidiabetic activity in Wistar rat model of streptozotocin-induced diabetes assessed as reduction in plasma glucose level at 30 mg/kg, po and dosage repeated for 15 days by GOD-POD method. The format is functional, organism-based. Set-up: dose 30 mg/kg.
The subject of series [5] is Rattus norvegicus. In words: Increase in body weight in Wistar rat model of streptozotocin-induced diabetes at 30 mg/kg, po measured over 15 days. Conditions: in vivo, 360 h. On the set-up: dose 30 mg/kg, route oral. The format is ADME, organism-based.
The subject of a further series is 3T3-L1. The series is described as follows: Increase in PPARgamma gene expression in mouse 3T3L1 cells at 10 uM incubated for 24 hrs by RT-PCR method. The format is functional.
For series [6], the system named is Rattus norvegicus. In words: Antidiabetic activity in overnight fasted Wistar rat assessed as reduction in plasma glucose level at 36 mg/kg, po by oral glucose tolerance test. The format is functional, organism-based. On the set-up: dose 36 mg/kg. Summed up: as §1
The subject of series [7] is Rattus norvegicus. In words: Antidiabetic activity in Wistar rat model of streptozotocin-induced diabetes assessed as reduction in plasma glucose level at 36 mg/kg, po and dosage repeated for 15 days by GOD-POD method. The format is functional, organism-based. Set-up: dose 36 mg/kg.
Series [8] deals with Rattus norvegicus. In words: Effect on body weight in Wistar rat model of streptozotocin-induced diabetes at 36 mg/kg, po measured over 15 days. The format is ADME, organism-based. Set-up: dose 36 mg/kg, route oral. Conditions: in vivo, 360 h.

Peroxisome proliferator-activated receptor gamma (Mus musculus), sequence (P37238 whole entry, looked up): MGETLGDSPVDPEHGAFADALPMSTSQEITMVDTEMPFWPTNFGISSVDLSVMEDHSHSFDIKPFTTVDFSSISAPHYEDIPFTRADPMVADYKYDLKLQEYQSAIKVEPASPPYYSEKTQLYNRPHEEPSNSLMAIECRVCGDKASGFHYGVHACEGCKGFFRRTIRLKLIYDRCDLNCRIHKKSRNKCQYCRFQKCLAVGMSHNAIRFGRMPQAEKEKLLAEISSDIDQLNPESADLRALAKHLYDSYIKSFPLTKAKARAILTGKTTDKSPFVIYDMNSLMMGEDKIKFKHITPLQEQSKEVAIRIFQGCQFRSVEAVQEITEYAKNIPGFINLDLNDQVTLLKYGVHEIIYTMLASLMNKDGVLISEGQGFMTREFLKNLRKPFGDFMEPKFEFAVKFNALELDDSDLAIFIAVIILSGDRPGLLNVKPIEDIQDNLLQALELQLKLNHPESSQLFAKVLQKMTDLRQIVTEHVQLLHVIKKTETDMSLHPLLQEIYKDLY

In the case of `Cc1ccc(NC(=O)NS(=O)(=O)c2ccc(N3N=C(c4cccs4)CC3c3cccs3)cc2)cc1` (stereo not drawn), the inhibition result in the series with Rattus norvegicus [1] is “Active”. Besides, the Activity result in the series with Rattus norvegicus [2] is reported as “Non-toxic”. In series [3], the result was inactive.
The matching figures for `CN(C)c1ccc(C2CC(c3cccs3)=NN2c2ccc(S(=O)(=O)NC(=S)NCc3ccccc3)cc2)cc1` (stereo not drawn): “Active”, “Non-toxic” and “inactive”.
`CCCCNC(=O)NS(=O)(=O)c1ccc(N2N=C(c3cccs3)CC2c2ccccc2)cc1` (stereo not drawn): the inhibition result with Rattus norvegicus [1] and with Rattus norvegicus [4] was “Active” in each case. In addition, the Activity result with Rattus norvegicus [5] is on record as “Toxic”. For the same compound, in [3], the result was inactive.
With `O=C(NCc1ccccc1)NS(=O)(=O)c1ccc(N2N=C(c3cccs3)CC2c2cccs2)cc1` (stereo not drawn), the inhibition result in the series on Rattus norvegicus [1] was “Active”. In addition, the Activity result with Rattus norvegicus [2] is “Non-toxic”. In addition, the result in series [3] was inactive.
As for `Cc1ccccc1NC(=O)NS(=O)(=O)c1ccc(N2N=C(c3cccs3)CC2c2ccccc2)cc1` (stereo not drawn), the inhibition entry with Rattus norvegicus [1] and in the series with Rattus norvegicus [4] was “Active” each time. For the same compound, the Activity result with Rattus norvegicus [2] is recorded as “Non-toxic”. The “fold change (FC)” value in the series with 3T3-L1 turned out to be 0.95. Besides, the outcome in series [3] was inactive.
Turning to `COc1ccc(C2CC(c3cccs3)=NN2c2ccc(S(=O)(=O)NC(=O)Nc3ccc(C)cc3)cc2)cc1` (stereo not drawn), the inhibition entry in the series with Rattus norvegicus [1] was “Active”. In the series on Rattus norvegicus [2], the Activity result is on record as “Non-toxic”. Besides, the outcome in series [3] was inactive.
Regarding `COc1ccc(NC(=O)NS(=O)(=O)c2ccc(N3N=C(c4cccs4)CC3c3cccs3)cc2)cc1` (stereo not drawn), the inhibition entry in the series on Rattus norvegicus [1] and in the series with Rattus norvegicus [4] was “Active” each time. Also, in the series on Rattus norvegicus [2], the Activity entry is “Non-toxic”. In addition, the result in series [3] was inactive.
Turning to `CN(C)c1ccc(C2CC(c3cccs3)=NN2c2ccc(S(=O)(=O)NC(=O)NCc3ccccc3)cc2)cc1` (stereo not drawn), the inhibition result in the series with Rattus norvegicus [1] is “Active”. The Activity result in the series with Rattus norvegicus [5] was “Toxic”. For the same compound, in series [3], the result was inactive.
The matching figures for `CCCCNC(=O)NS(=O)(=O)c1ccc(N2N=C(c3cccs3)CC2c2cccs2)cc1` (stereo not drawn): “Active”, “Toxic” and “inactive”.
In the case of `Cc1ccc(C2CC(c3cccs3)=NN2c2ccc(S(=O)(=O)NC(=O)Nc3ccccc3C)cc2)s1` (stereo not drawn), the Activity entry in the series on Rattus norvegicus [2] is given as “Non-toxic”.
Turning to `COc1ccc(NC(=O)NS(=O)(=O)c2ccc(N3N=C(c4cccs4)CC3c3ccccc3)cc2)cc1` (stereo not drawn), the inhibition result in the series with Rattus norvegicus [1] and in the series with Rattus norvegicus [4] was “Active” in each case. The Activity result in the series on Rattus norvegicus [2] is reported as “Non-toxic”. The outcome in series [3] was inactive.
Regarding `Cc1ccc(NC(=O)NS(=O)(=O)c2ccc(N3N=C(c4cccs4)CC3c3ccccc3)cc2)cc1` (stereo not drawn), the inhibition result with Rattus norvegicus [1] and with Rattus norvegicus [4] was “Active” each time. Also, the result in series [3] was inactive.
Take `Cc1ccc(NC(=O)NS(=O)(=O)c2ccc(N3N=C(c4cccs4)CC3c3ccc(N(C)C)cc3)cc2)cc1` (stereo not drawn): the inhibition result in the series with Rattus norvegicus [1] is “Active”. Further, the Activity result in the series on Rattus norvegicus [2] was “Non-toxic”. The outcome in series [3] was inactive.
Take `O=C(NCc1ccccc1)NS(=O)(=O)c1ccc(N2N=C(c3cccs3)CC2c2ccccc2)cc1` (stereo not drawn): the inhibition result in the series with Rattus norvegicus [1] and with Rattus norvegicus [4] was “Active” in each case. The Activity entry in the series on Rattus norvegicus [2] is “Non-toxic”. In addition, the result in series [3] was inactive.
Turning to `Cc1ccc(C2CC(c3cccs3)=NN2c2ccc(S(=O)(=O)NC(=O)NCc3ccccc3)cc2)s1` (stereo not drawn), the inhibition result with Rattus norvegicus [1] was “Active”. The Activity result in the series with Rattus norvegicus [2] was “Non-toxic”. In addition, in [3], the result was inactive.
Take `CN(CCOc1ccc(CC2SC(=O)NC2=O)cc1)c1ccccn1` (stereo not drawn) [ROSIGLITAZONE]: the inhibition result in the series with Rattus norvegicus [6] and with Rattus norvegicus [7] was “Active” each time. Moreover, in the series on Rattus norvegicus [8], the Activity result was “Toxic”. In addition, in the series on 3T3-L1, the “fold change (FC)” value was 1.5.
For `COc1ccc(Cl)cc1C(=O)NCCc1ccc(S(=O)(=O)NC(=O)NC2CCCCC2)cc1` [GLYBURIDE], the inhibition entry with Rattus norvegicus [1] and with Rattus norvegicus [4] was “Active” in each case. In addition, in the series on Rattus norvegicus [5], the Activity entry is “Toxic”. In the series with 3T3-L1, the “fold change (FC)” value turned out to be 1. Further, in series [3], the outcome was inactive.
